# A selection: hits, their analogues and other compounds. The true share with any hit is near 5.9%.
# T cruzi growth-1: T. cruzi intracellular proliferation inhibitors, primary screen, cell-based, beta-gal Tulahuen parasites, NIH3T3 host, luminescence; T. cruzi beta-gal in NIH3T3, GalScreen luminescence, 90 h; inhibition, % at 8.34 µM; hit rate 5.9% among 77,000;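 active means mean inhibition above about 93%, with at least 55% of replicates each passing it, limit read from the data, passing the limit was not always enough; inconclusive means only one of those two conditions holds; inactive means neither condition holds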
# IDH1 mut inh: inhibitors of IDH1 R132H reductase, primary screen, biochemical, plate reader, single point; diaphorase/resazurin fluorescence, 60 min; inhibition, % at 10 µM; hit rate 0.18% among 70,000; AID 624101, 2012; in the data active means inhibition above about 34%; inconclusive means no clear call, values can overlap the other calls; inactive means below about 11%
# KDM4C inh: inhibitors of GASC-1 (KDM4C) histone demethylase, primary screen, biochemical, single concentration HTS | inhibition, % at 12.5 µM | GST-KDM4C 2-372, H3K9me3 peptide, LANCE TR-FRET | Lysine-specific demethylase 4C (Homo sapiens), Q9H3R0 | hit rate 0.15% among 96,000;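 active means mean replicate inhibition above about 25%, with at least 55% of replicates also reaching it, limit read from the data, passing the limit was not always enough; inconclusive means only one of those two conditions met; inactive means neither condition met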
# Target sequence (Q9H3R0 2-372 limits assumed): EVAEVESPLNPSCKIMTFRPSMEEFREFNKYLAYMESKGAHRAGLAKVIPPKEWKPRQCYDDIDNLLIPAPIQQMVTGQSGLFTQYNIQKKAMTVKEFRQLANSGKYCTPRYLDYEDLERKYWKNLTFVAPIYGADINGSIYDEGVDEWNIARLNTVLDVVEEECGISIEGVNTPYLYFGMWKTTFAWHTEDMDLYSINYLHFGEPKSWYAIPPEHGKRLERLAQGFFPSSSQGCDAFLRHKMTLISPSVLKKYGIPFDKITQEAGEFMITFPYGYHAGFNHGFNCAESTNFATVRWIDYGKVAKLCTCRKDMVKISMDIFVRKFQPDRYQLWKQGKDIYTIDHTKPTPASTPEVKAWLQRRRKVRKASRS
#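 Material: GST-tagged GASC-1 (JMJD2C) catalytic fragment, aa 2-372 / Quantity: enzyme final amount 10 nM / Medium: HEPES buffer, pH 7.5, plus ascorbate / Doses: one test concentration per compound / Incubation: 30 min reaction, 60 min detection, RT / Measured by: LANCE TR-FRET / Read-out: inhibition from TR-FRET ratio decrease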
# Pf Dd2 inh: P. falciparum Dd2 growth inhibitors, primary screen, SYBR Green fluorescence, single dose replicates; 72 h; active compounds read low; activity change, % at 10 µM; hit rate 2.3% among 94,000; in the data active means activity change below about -80%; inconclusive means no clear call, values can overlap the other calls
# T cruzi growth-2: T. cruzi intracellular proliferation inhibitors, confirmation, cell-based, NIH3T3 host, beta-gal parasite, luminescence, cherry-pick; shares compounds with T cruzi growth-1; T. cruzi beta-gal in NIH3T3, GalScreen luminescence, 90 h; inhibition, % at 8.35 µM; hit rate 72% among 5,600; AID 651739, 2012;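 active means mean replicate inhibition above about 95% and at least 55% of replicates individually reaching it, limit read from the data; inconclusive means only one of the two criteria is met; inactive means neither criterion is met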
# T cruzi growth-3: inhibitors of intracellular T. cruzi replication, confirmation, NIH3T3 host cells, beta-gal parasites, cherry-pick, set 2; hit rate 21% among 5,600; inhibition, % at 2.09 µM; AID 651740, 2012; T. cruzi beta-gal in NIH3T3, GalScreen luminescence, 90 h; shares compounds with T cruzi growth-1;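 active means mean inhibition above about 95%, with at least 55% of replicates also reaching it, limit read from the data; inconclusive means meets just one of the two conditions; inactive means meets neither condition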
# NIH3T3 tox: cytotoxicity in mouse NIH/3T3 fibroblasts, confirmation, cytotoxicity control for T. cruzi proliferation inhibitor project, cell-based, cherry-pick, single point; NIH/3T3 viability, CellTiter-Glo ATP luminescence, 90 h; hit rate 14% among 5,600; cytotoxicity (signal decrease), % at 8.35 µM; shares compounds with T cruzi growth-1;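 active means mean signal decrease across replicates above about 35% based on untreated-well scatter, with enough replicates individually passing, limit read from the data; inconclusive means no rule stated though some were filed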
# NIH3T3 tox 2: NIH/3T3 fibroblast cytotoxicity, confirmation, cytotoxicity control, cell-based, cherry-pick, single point, set 2. shares compounds with T cruzi growth-1. hit rate 56% among 5,600. AID 651744, 2012. NIH/3T3 viability, CellTiter-Glo ATP luminescence, 90 h. inhibition, % at 24.9 µM;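 active means mean loss of cell viability signal at or above a set limit, and enough replicates individually reaching it; inconclusive means meets only the mean limit or only the replicate share; inactive means meets neither condition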
# Numbers stand for hits; n = inactive; u = inconclusive; x = not tested or not shown.
SMILES,T cruzi growth-1,IDH1 mut inh,KDM4C inh,Pf Dd2 inh,T cruzi growth-2,T cruzi growth-3,NIH3T3 tox,NIH3T3 tox 2
O=C(c1ccccc1F)N1CC[C@@H]2[C@H](CO)Nc3ccc(-c4ccccc4)cc3[C@@H]21,n,x,n,n,x,x,x,x
CN1C(=O)c2cc(NC(=O)c3ccc(F)cc3)ccc2OC[C@H]2O[C@@H](CC(=O)NCC3CCCCC3)CC[C@H]21,100.9,x,n,n,112.8,n,38.7,60.6
CN1c2ccc(Br)cc2[C@@H]2[C@@H](CCN2S(=O)(=O)c2cccc(F)c2)[C@@H]1CO,u,x,n,n,n,n,48,41
C/C=C/c1ccc([C@H]2[C@H](CO)N3CCCCN(S(=O)(=O)c4ccc(OC)cc4)C[C@@H]23)cc1,100,x,n,n,108,n,n,102
O=C(CSc1ncccc1C(=O)O)c1cccc([N+](=O)[O-])c1,x,n,x,x,x,x,x,x
Cc1ccc(S(=O)(=O)N(C)C[C@@H]2Oc3c(NC(=O)CCCCCC(=O)Nc4ccccc4N)cccc3C(=O)N([C@H](C)CO)C[C@H]2C)cc1,x,x,n,n,x,x,x,x
Cc1noc(C)c1S(=O)(=O)N(C)C[C@H]1OCCCC[C@H](C)Oc2ccc(NC(=O)Nc3cccc4ccccc34)cc2C(=O)N([C@H](C)CO)C[C@@H]1C,116,x,n,n,101,n,n,35
C[C@H]1CN([C@@H](C)CO)C(=O)c2c(c3ccccc3n2C)-c2ccccc2CO[C@@H]1CN(C)Cc1cccc2c1OCCCO2,x,x,x,n,x,x,x,x
C[C@H](CO)N1C[C@H](C)[C@@H](CN(C)Cc2ccc(Oc3ccccc3)cc2)Oc2c(NC(=O)Nc3ccc4c(c3)OCO4)cccc2C1=O,u,x,n,n,109.4,n,n,n
C[C@@H]1CCCCO[C@@H](CN(C)Cc2ccc(C(F)(F)F)cc2)[C@H](C)CN([C@H](C)CO)C(=O)c2cc(NS(=O)(=O)c3cccs3)ccc2O1,113.7,n,n,n,98.0,113.7,n,104.3
Cn1cnc(S(=O)(=O)N2CCCCN3[C@H](CO)[C@H](c4ccc(-c5ccc(F)cc5)cc4)[C@H]3C2)c1,u,x,n,n,u,n,n,41
O=C(Nc1ccccc1)N1CCCCN2[C@H](C1)[C@H](c1ccc(-c3ccncc3)cc1)[C@@H]2CO,n,x,n,n,x,x,x,x
CC(C)CC#Cc1cnc2c(c1)C(=O)N([C@H](C)CO)C[C@H](C)[C@H](CN(C)Cc1cccc(F)c1)O2,u,n,n,n,107,n,n,n
C[C@@H]1CN([C@H](C)CO)C(=O)Cc2cc(NC(=O)Nc3cccc4ccccc34)ccc2O[C@H]1CN(C)Cc1ccc2c(c1)OCO2,u,n,n,n,107,n,n,n
CO[C@@H](CN(C)S(=O)(=O)c1ccc(F)cc1)[C@@H](C)CN([C@@H](C)CO)S(=O)(=O)c1cccc(Cl)c1,108.9,n,n,n,n,n,n,52.9
OC[C@@H]1[C@@H](c2ccc(/C=C/c3ccccc3)cc2)[C@H]2CN(Cc3ccncc3)CCCCN12,96.6,x,n,n,104.6,n,46.5,101.7
COCCNC(=O)C[C@H]1CC[C@@H]2[C@H](COc3ccc(NC(C)=O)cc3C(=O)N2C)O1,101.1,x,n,n,n,n,n,n
C[C@@H]1CCCCO[C@H](CN(C)Cc2ccccc2)[C@H](C)CN([C@@H](C)CO)C(=O)c2cc(NS(C)(=O)=O)ccc2O1,n,n,n,n,x,x,x,x
CCOc1cc([N+](=O)[O-])ccc1NC(=O)CC1Sc2ccccc2NC1=O (stereo not given),x,n,x,x,x,x,x,x

# Source: PubChem (Broad Institute)
